ABCB1 inh – blocks JC-1 efflux by human ABCB1 transporter; P08183; CCRF-Adr cells, flow cytometry; inhibition, % at 6.6 µM; actives 0.067% (n = 190,000); AID 1326; in the data active = inhibition above about 40%;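 note: 0% = vehicle and 100% = reference inhibitor; higher value means more JC-1 retained so stronger ABCB1 efflux block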
GRK2 aptamer HTS – human GRK2 inhibition via aptamer displacement. inhibition of aptamer binding, % at 10 µM. bead flow cytometry, FAM-aptamer displacement from GRK2. actives 0.59% (n = 330,000). AID 488847. P25098;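 active = inhibition of aptamer binding above 40%, roughly 3 SD of noise, on plates passing a quality check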;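 note: median bead fluorescence of bound FAM aptamer so fluorescent compounds give negative values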
ABCG2 block – human ABCG2 inhibition, ABCB1 as counter-screen | inhibition, % at 6.6 µM | actives 0.1% (n = 190,000) | AID 1325 | Q9UNQ0 | IgMXP3 cells, JC-1 efflux, flow cytometry;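 active = inhibition above 80%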;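 note: 0% = DMSO and 100% = nicardipine control wells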
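System: two drug-resistant human cell lines, ABCG2 and ABCB1; controls: nicardipine high and DMSO low controls; times: 10 min exposure at 25 °C with rotation, no wash; detection: flow cytometry of retained JC-1 fluorescence; read-out basis: percent efflux inhibition, scaled nicardipine 100% to DMSO 0%; doses: one concentration, 6.6 µM final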
Ins promoter up – MIN6 insulin promoter up-regulation; MIN6 insulin promoter-GFP reporter, high-content imaging; active compounds read high; z-score at 5 µM; actives 0.3% (n = 190,000);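 active = z-score above 3 at 5 µM with at least 500 cells counted in the well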
DDE Tn7 FP inh – DD(E)-Tn7 binding inhibition, primary FP screen. P02675. FP displacement of FITC-Tn7 peptide from fibrin DD(E); 0% = median of compound wells per plate. inhibition, % at 8.3 µM. actives 0.13% (n = 370,000). AID 720508;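 active = inhibition above the mean of compounds falling within the control limits plus 3 SD of them, cut at about 14% in these data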;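 note: 0% = plate median of compound wells and 100% = 10 µM Aha-Tn7 peptide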
Target sequence (P02675 whole entry, looked up): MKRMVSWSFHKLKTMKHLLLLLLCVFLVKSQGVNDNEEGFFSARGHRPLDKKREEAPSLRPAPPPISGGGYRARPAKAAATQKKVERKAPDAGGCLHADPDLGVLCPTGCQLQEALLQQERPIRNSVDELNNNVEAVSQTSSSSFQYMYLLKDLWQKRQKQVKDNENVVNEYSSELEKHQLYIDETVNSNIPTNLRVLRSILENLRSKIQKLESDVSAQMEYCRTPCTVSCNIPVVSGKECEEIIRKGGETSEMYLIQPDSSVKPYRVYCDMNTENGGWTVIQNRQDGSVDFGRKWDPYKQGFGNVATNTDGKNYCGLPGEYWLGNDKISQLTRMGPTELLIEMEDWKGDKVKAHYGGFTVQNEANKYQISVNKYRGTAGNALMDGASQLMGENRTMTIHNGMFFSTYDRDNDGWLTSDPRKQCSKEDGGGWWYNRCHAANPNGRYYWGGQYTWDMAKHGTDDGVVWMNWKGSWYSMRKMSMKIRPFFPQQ
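assay system = human clot-derived fibrin DD(E) complex | quantity = Fibrin-DD(E) at 2 µM final | timing = 10 min preincubation, 3 h with tracer, room temperature | signal = fluorescence polarization | measure = percent inhibition | benchmarks = high control wells with 10 µM unlabelled Aha-Tn7 peptide (full inhibition) | replicates = singlicate testing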
Tn6 DDE FP – disrupts Tn6 cyclic peptide binding to fibrin D-Dimer-E complex | P02675 | Fibrin DD(E) TRITC-Tn6 fluorescence polarization displacement | inhibition, % at 8.3 µM | actives 0.21% (n = 370,000) | AID 720509;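 active = inhibition above a per-campaign cutoff: mean of compounds within control limits plus 3 SD, cut at about 15% in these data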;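 note: 0% = median of all compound wells on the plate and 100% = blocking peptide control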
Tn7 DDE conf – DD(E)-Tn7 binding inhibition, FP confirmation. inhibition, % at 8.3 µM. shares compounds with DDE Tn7 FP inh. actives 5% (n = 460). FP displacement of TRITC-Tn7 peptide from DD(E); 0% set at plate's compound-well median;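 active = inhibition above the campaign cutoff, the mean of compounds within control limits plus 3 SD, cut at about 14% in these data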;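 note: 100% = median FP of high control wells holding Aha-Tn7 inhibitor peptide; displacers lower polarization since freed probe rises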
DDE Tn7 FP ctr – counter-screen for inhibitors of Tn7 peptide binding to fibrin DD(E); shares compounds with DDE Tn7 FP inh; TRITC-Tn7 probe displacement, fluorescence polarization; inhibition, % at 8.3 µM; actives 3% (n = 460); AID 720633;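 active = inhibition above the cutoff, the mean of compounds lying between the control bounds plus 3 SD of those compounds, cut at about 17% in these data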;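 note: 0% = median of compound sample wells and 100% = excess unlabeled Aha-Tn7 peptide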
DDE Tn6 FP ctr – counter-screen hit for Tn6 peptide-fibrin DD(E) binding disruption | TRITC-Tn6 fluorescence polarization displacement; 0% = median of compound wells, not DMSO | actives 2% (n = 680) | inhibition, % at 8.3 µM | shares compounds with Tn6 DDE FP;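 active = inhibition above the mean of test compounds lying between the control limits plus 3 SD of those, cut at about 14% in these data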;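 note: 0% = median of compound wells and 100% = wells with Aha-Tn7 blocking peptide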
DDE Tn6 confirm – confirmation of inhibitors of Tn6 binding to human fibrin DD(E); FP displacement of TRITC-Tn6 peptide from DD(E); 0% = per-plate median of test wells; shares compounds with Tn6 DDE FP; actives 10% (n = 680); inhibition, % at 8.3 µM; AID 720631;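 active = inhibition above the mean of compounds lying within the control limits plus 3 SD, cut at about 16% in these data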;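 note: 100% = high control wells holding a competing inhibitor peptide at 10 µM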
An asterisk follows results filed as active; . = no result shown. A selection: hits, their analogues and other compounds. The true share with any hit is near 0.99%.

SMILES	ABCB1 inh	GRK2 aptamer HTS	ABCG2 block	Ins promoter up	DDE Tn7 FP inh	Tn6 DDE FP	Tn7 DDE conf	DDE Tn7 FP ctr	DDE Tn6 FP ctr	DDE Tn6 confirm
CC(=O)Nc1sc2c(c1-c1nc3ccccc3s1)CCN(C)C2	.	.	.	.	6.7	-1.6	.	.	.	.
Cc1ccc(S(=O)c2ccc([N+](=O)[O-])c3nonc23)cc1 (centres undefined)	.	.	.	.	-7.0	-11.8	.	.	.	.
CCCNC(=O)N(C)C[C@@H]1Oc2ncc(-c3ccncc3)cc2C(=O)N([C@H](C)CO)C[C@@H]1C	.	.	.	.	-2.0	4.2	.	.	.	.
CN(C)c1ccc(C=Cc2nccc3ccccc23)cc1	.	.	.	.	29.5*	130.6*	1.6	54.1*	1.6	54.1*
COC(=O)[C@]12C[C@H](CC(=O)NCC3CCCCC3)C(=O)N(Cc3cccc4ccccc34)C1=C[C@H](COCc1ccccc1)O[C@@H]2C	.	.	.	.	-2.0	1.6	.	.	.	.
N#Cc1ccc(/C=C2\CC3(OC(=O)c4ccc(F)cc4)CCCN2C3)cc1 (centres undefined)	.	.	.	.	-2.0	-10.7	.	.	.	.
O=C(NCCS(=O)(=O)N1CCN(c2ccccc2F)CC1)c1cccs1	.	0.0	.	.	8.7	16.8*	.	.	6.1	-3.8
CC1=C(C(=O)OC(C)C)C(c2ccc3c(c2)OCO3)NC(=O)N1 (centres undefined)	.	2.0	.	.	16.2*	-5.8	3.1	-1.1	.	.
CC1(C)Cc2c(cnn2-c2ccccc2)C(NC(=O)CCCN2CCCCC2=O)C1 (centres undefined)	.	0.0	.	.	15.7*	-0.6	1.2	0.1	.	.
N#CC1=C(N)Oc2ccc3ccc(O)cc3c2C1c1ccsc1 (centres undefined)	0.5	.	9.1	-0.45	22.9*	168.6*	7.8	37.8*	7.8	37.8*
COC(=O)[C@]12C[C@H](CC(=O)N3CCSCC3)C(=O)N(Cc3ccco3)C1=C[C@H](C(C)(C)C)O[C@@H]2C	.	.	.	.	-2.9	6.5	.	.	.	.
Cc1ccc(CONC(=O)c2ccc([N+](=O)[O-])cc2)cc1	.	0.0	.	.	-0.4	-11.8	.	.	.	.
COC(=O)C(CCSC)NC(=O)c1cc2c(n(-c3ccccc3)c1=O)CCCC2=O (centres undefined)	0.1	0.0	0.4	0.24	14.9*	7.9	6.1	1.1	.	.
Cc1ccc(NC(=O)CS(=O)CC(=O)Nc2ccccc2-c2ccc(C)o2)cc1 (centres undefined)	.	6.0	.	.	8.4	22.2*	.	.	-1.2	-2.7
COc1ccc(/C=C/c2cc(C(=O)O)c3ccccc3n2)cc1	.	1.0	.	-0.37	38.5*	9.2	2.4	2.0	.	.
COc1ccccc1NS(=O)(=O)c1cccc(C(=O)NCC(c2ccco2)N(C)C)c1 (centres undefined)	.	0.0	.	.	14.4*	10.4	-0.8	0.1	.	.
O=C1c2cccc3c(O)ccc(c23)C(=O)N1Cc1ccccc1	0.3	1.0	2.6	.	-1.3	23.9*	.	.	19.2*	18.6*
CCOC(=O)NC(=O)/C(C#N)=C\Nc1sccc1C(=O)OC	-0.5	1.0	0.1	0.22	16.8*	16.1*	1.1	1.9	1.1	1.9
O=C(Nc1cc(S(=O)(=O)N2CCOCC2)ccc1N1CCCC1)c1cc2c(s1)CCCC2	.	.	.	.	2.7	2.3	.	.	.	.
Nc1cnccc1C(=O)O	-0.3	1.0	-1.0	0.61	13.8*	45.9*	-1.7	-3.1	-1.7	-3.1
CCOC(=O)CNC(=O)Nc1cccc(Cl)c1C	-0.3	0.0	1.2	.	-1.0	51.6*	.	.	1.3	-3.7
NC(=O)[C@@H]1CCCN1C(=O)[C@@H](Cc1ccccc1)NC(=O)[C@H]1O[C@@H](n2ccc(N)nc2=O)[C@H](O)[C@@H]1O	.	.	.	.	-0.5	2.0	.	.	.	.
Cc1cccn2c(=O)c3cc(C(=O)NCc4ccc(F)cc4)c(=N)n(CC4CCCO4)c3nc12 (centres undefined)	.	7.0	.	.	1.1	-4.4	.	.	.	.
CCOc1ccc(C(=O)Nc2cc(-c3nc4ccccc4[nH]3)ccc2C)cc1[N+](=O)[O-]	0.9	2.0	-3.2	-0.02	-13.0	5.3	.	.	.	.
CC1(C)CC(NC(=O)Cc2ccccc2)CC(C)(C)N1	.	0.0	.	.	3.1	-7.0	.	.	.	.
SMILES	ABCB1 inh	GRK2 aptamer HTS	ABCG2 block	Ins promoter up	DDE Tn7 FP inh	Tn6 DDE FP	Tn7 DDE conf	DDE Tn7 FP ctr	DDE Tn6 FP ctr	DDE Tn6 confirm
CN(CC(=O)Nc1ccc(S(=O)(=O)N2CCOCC2)cc1)Cc1ccc(F)cc1	.	2.0	.	.	1.7	-0.9	.	.	.	.
COc1ccc(CNC(=O)C[C@H]2C[C@H](C(=O)N3CCOCC3)[C@@]3(C)c4[nH]c5cc(-c6ccco6)ccc5c4CCN3C2=O)cc1OC	.	3.0	.	.	45.8*	114.5*	2.4	0.5	2.4	0.5
COC(=O)C1CN(Cc2cn(CCOC(C)=O)nn2)CCS(=O)(=O)N1Cc1ccc(C)cc1 (centres undefined)	.	.	.	.	1.6	2.5	.	.	.	.
CCCCC1CC(CSC(=N)N)OC1=O (centres undefined)	0.1	5.0	0.1	0.1	5.9	17.9*	.	.	0.5	-3.5
O=S1(=O)c2c(cccc2N2CC[C@@H](O)C2)O[C@@H]2CCN1C2	.	.	.	.	1.2	8.3	.	.	.	.
O=C1C=C(N2CCOCC2)c2cccc3cccc1c23	.	.	.	.	24.6*	31.1*	7.3	7.6	7.3	7.6
CC(C)CCN1C(=O)COc2ccccc2C1c1nnnn1-c1ccc2c(c1)OCCO2 (centres undefined)	.	.	.	.	5.5	-5.7	.	.	.	.
O=C(CS(=O)(=O)c1ccccc1)Nc1nnc(C(F)(F)F)s1	.	2.0	.	.	-0.1	-10.3	.	.	.	.
O=C1C(N2CCOCC2)=Cc2cccc3cccc1c23	.	.	.	.	21.9*	37.9*	-0.1	16.5*	-0.1	16.5*
O=C(CCS(=O)(=O)c1ccc(Br)cc1)N1CCN(c2ccccc2)CC1	1.0	29.0	2.2	0.26	-12.0	5.4	.	.	.	.
Cc1cccc(C)c1-n1nnnc1C1(C)CN(S(C)(=O)=O)CC(=O)N1Cc1ccc(F)cc1 (centres undefined)	.	.	.	.	-4.5	16.0*	.	.	-2.4	-4.7
CC(=O)c1cccc(NC(=O)c2ccc(-n3cncn3)c3ccoc23)c1	.	.	.	.	0.2	5.7	.	.	.	.
NC(=O)C1(N2CCCCC2)CCN(C(=O)CSc2nc3ccccc3s2)CC1	1.3	0.0	5.7	-0.45	3.0	16.7*	.	.	2.7	1.6
CCN1C(=O)/C(=C\c2ccc(-c3cccc(C(=O)OC)c3)o2)SC1=Nc1ccc(C(=O)O)cc1	.	2.0	.	.	-3.3	-1.8	.	.	.	.
CCCC1CCC2(CC1)CCC2OC(=O)Nc1cc(C)cc(C)c1 (centres undefined)	.	.	.	.	1.8	2.1	.	.	.	.

Screens from PubChem.
